This note sets out measurements from ChEMBL document CHEMBL1122229, “alpha-adrenoreceptor reagents. 1. Synthesis of some 1,4-benzodioxans as selective presynaptic alpha 2-adrenoreceptor antagonists and potential antidepressants” (J Med Chem, 1983).

The pA2 is a measure of antagonist potency on a negative log scale.

Active and inactive are the calls of the source. The rule behind the calls is not given here.

Assay [1] addresses T1, Adrenergic receptor alpha-1 (Rattus norvegicus) (UniProt P15823+P23944+P43140). Put plainly: In vitro postsynaptic agonist potency at alpha-1 adrenergic receptor in rat anococcygeus muscle relative to phenylephrine; IA means inactive. It is filed as functional, tissue-based. The gist of the method: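 Rat anococcygeus muscle (male Sprague–Dawley rats, 200–250 g) suspended at 0.5 g initial tension in a 50-mL organ bath. […] Standard dose-response curves were run before and after the analogue's curve.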

The target of assay [2] is T2, Adrenergic receptor alpha-1 (Rattus norvegicus, UniProt P15823+P23944+P43140).
T2 sequence (P15823 whole entry): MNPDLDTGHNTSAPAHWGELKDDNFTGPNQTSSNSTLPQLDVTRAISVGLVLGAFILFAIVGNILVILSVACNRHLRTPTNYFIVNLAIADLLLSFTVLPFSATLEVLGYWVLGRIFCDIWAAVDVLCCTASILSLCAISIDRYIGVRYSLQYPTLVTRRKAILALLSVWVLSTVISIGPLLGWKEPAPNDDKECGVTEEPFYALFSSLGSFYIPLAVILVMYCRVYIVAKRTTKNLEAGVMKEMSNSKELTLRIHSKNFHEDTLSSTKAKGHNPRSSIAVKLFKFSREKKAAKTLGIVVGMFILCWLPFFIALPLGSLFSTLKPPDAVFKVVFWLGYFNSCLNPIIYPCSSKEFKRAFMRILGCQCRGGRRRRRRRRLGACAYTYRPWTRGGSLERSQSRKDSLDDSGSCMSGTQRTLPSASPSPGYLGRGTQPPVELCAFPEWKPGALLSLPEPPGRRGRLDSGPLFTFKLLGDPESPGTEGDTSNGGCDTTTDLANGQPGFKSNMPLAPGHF
T2 sequence (P23944 whole entry): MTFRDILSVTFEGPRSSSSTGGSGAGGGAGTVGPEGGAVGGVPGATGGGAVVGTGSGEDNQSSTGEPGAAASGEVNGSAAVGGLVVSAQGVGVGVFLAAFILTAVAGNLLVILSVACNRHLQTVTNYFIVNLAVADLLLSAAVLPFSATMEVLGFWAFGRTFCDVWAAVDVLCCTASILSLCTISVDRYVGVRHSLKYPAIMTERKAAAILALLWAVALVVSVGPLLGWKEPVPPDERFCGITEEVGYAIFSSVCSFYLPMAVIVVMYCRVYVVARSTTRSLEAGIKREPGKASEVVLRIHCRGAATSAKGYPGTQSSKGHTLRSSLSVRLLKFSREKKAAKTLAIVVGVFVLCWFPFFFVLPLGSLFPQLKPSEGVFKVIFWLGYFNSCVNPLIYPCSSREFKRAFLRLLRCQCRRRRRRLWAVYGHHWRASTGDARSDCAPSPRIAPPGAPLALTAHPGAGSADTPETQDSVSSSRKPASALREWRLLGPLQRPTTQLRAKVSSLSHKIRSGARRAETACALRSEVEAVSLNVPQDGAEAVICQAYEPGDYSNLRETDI
T2 sequence (P43140 whole entry): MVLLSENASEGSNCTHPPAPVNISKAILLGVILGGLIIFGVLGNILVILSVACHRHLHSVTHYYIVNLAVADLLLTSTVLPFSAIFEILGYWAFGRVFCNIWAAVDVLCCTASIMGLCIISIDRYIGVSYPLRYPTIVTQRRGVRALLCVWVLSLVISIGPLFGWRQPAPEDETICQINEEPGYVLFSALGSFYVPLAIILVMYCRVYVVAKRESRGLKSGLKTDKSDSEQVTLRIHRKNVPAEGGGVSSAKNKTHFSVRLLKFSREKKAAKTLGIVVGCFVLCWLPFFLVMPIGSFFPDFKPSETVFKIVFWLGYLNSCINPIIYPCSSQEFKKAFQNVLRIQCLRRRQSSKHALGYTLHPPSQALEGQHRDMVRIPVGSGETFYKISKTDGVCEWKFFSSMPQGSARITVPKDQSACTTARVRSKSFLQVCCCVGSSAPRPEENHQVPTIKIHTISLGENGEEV
In words: Alpha-1 adrenergic receptor pA2 value against norepinephrine in vitro experiment in rat anococcygeus. An outline of the steps: (§1)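 pA2 was obtained by Arunlakshana–Schild analysis at postsynaptic α1 (anococcygeus) or presynaptic α2 (vas deferens) sites. Values are mean ± SEM of at least six experiments.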

Assay [3] in a line: Ratio of pA2 value against alpha2 to alpha-1 adrenoceptor. An outline of the steps: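 α2/α1 selectivity was taken as the antilog of the difference between the pA2 values at α2- and α1-adrenoreceptors.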
For assay [4], the target named is T1, Adrenergic receptor alpha-1 (Rattus norvegicus). Put plainly: Ratio of presynaptic antagonist potency to postsynaptic antagonist potency. It is filed as functional.
Assay [5] has the same target. Put plainly: In vitro postsynaptic antagonist potency at alpha-1 adrenergic receptor in rat anococcygeus relative to compound 5 (RX781094). The assay is classed as functional.
For assay [6], the target named is T3, Adrenergic receptor alpha-2 (Rattus norvegicus) (UniProt P22086+P19328+P22909). In words: In vitro presynaptic agonist potency at alpha-2 adrenergic receptor in rat or mouse vas deferens relative to clonidine; IA means inactive. It is filed as functional, tissue-based. An outline of the steps: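 Field-stimulated rat or mouse vas deferens (Krebs, 30 °C, 95% O2/5% CO2, 3-ms pulses at 0.1 Hz) with isometric twitch recording. […] Standard dose-response curves were run before and after the analogue's curve.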

The target of assay [7] is T4, Adrenergic receptor alpha-2 (Rattus norvegicus, UniProt P22086+P19328+P22909).
T4 sequence (P22086 whole entry): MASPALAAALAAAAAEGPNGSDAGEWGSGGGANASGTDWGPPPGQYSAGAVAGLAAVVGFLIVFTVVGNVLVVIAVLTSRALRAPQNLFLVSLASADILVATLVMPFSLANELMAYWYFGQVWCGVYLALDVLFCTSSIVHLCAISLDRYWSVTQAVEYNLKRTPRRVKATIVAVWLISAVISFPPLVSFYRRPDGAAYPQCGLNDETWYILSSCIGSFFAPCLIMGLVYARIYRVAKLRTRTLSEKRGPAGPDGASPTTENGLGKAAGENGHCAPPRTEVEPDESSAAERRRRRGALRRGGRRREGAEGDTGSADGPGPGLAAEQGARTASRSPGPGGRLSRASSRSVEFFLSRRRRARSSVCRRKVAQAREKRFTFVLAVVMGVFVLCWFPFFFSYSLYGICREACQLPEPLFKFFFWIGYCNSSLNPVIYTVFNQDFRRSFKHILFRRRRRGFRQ
T4 sequence (P19328 whole entry): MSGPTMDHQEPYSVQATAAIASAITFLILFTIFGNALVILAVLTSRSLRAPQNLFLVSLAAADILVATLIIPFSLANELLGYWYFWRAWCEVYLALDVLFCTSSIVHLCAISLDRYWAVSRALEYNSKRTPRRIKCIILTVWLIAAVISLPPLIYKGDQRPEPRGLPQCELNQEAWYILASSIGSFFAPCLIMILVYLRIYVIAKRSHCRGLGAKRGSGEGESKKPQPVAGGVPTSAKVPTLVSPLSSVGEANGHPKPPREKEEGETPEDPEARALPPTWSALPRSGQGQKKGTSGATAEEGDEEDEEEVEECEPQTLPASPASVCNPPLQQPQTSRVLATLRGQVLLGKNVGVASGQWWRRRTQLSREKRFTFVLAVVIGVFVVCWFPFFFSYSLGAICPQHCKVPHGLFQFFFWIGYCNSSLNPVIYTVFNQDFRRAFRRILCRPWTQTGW
T4 sequence (P22909 whole entry): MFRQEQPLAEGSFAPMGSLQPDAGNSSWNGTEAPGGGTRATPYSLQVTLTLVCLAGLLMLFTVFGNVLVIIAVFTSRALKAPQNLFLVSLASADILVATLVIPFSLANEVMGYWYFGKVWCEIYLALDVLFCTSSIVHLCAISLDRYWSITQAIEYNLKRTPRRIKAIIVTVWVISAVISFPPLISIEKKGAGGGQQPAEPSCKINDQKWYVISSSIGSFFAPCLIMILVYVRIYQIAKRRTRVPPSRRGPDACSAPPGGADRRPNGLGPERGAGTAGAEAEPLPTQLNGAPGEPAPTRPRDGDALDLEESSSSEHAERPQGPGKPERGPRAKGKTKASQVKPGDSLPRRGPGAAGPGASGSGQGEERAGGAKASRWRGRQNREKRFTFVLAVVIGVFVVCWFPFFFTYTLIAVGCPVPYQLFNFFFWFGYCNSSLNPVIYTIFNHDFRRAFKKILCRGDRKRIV
Put plainly: Alpha-2 adrenergic receptor pA2 value against clonidine in vitro experiment in rat vas deferens. The assay is classed as tissue-based. An outline of the steps:
as §1

In assay [8] the target is T3, Adrenergic receptor alpha-2 (Rattus norvegicus). Put plainly: In vitro presynaptic antagonist potency at alpha-2 adrenergic receptor in rat or mouse vas deferens relative to compound 5 (RX781094). The assay is classed as functional, tissue-based. The gist of the method: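 Prostatic halves of rat vas deferens (male Sprague–Dawley rats, 200–250 g; Krebs, 30 °C, 95% O2/5% CO2; 3-ms, 40 V, 0.1 Hz field pulses) or mouse vas deferens (Mg-free Krebs, 30 °C; 3-ms pulses, 0.1 Hz, 100–140 V) were used, with isometric twitch recording. […] The concentration giving 50% reversal was compared with the RX781094 standard in the same tissue.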

The target in assay [9] is T2, Adrenergic receptor alpha-1. Put plainly: alpha-1 adrenergic receptor pA2 value against norepinephrine in vitro experiment in rat anococcygeus.
Assay [10] is described as follows: Selectivity ratio of presynaptic antagonist potency to postsynaptic antagonist potency. The assay is classed as functional. The gist of the method: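 Selectivity ratio is the antilog of the difference between pA2 values at presynaptic α2- and postsynaptic α1-adrenoreceptors. pA2 values were derived by the Arunlakshana–Schild method, each a mean ± SEM of at least six experiments.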

The target in assay [11] is T1, Adrenergic receptor alpha-1 (Rattus norvegicus). Put plainly: In vitro postsynaptic agonist potency at alpha-1 adrenergic receptor in rat anococcygeus muscle relative to phenylephrine. The assay is classed as functional, tissue-based.
Assay [12] shares this target. Put plainly: In vitro postsynaptic antagonist potency at alpha-1-adrenoceptor in rat anococcygeus relative to compound 5 (RX781094). The assay is classed as functional.
In assay [13] the target is T2, Adrenergic receptor alpha-1. Put plainly: Alpha-1-adrenoceptor pA2 value against norepinephrine in vitro experiment in rat anococcygeus. The gist of the method: as §1

Regarding `Cc1ccc2c(c1)OCC(C1=NCCN1)O2` (centres undefined), the Agonist potency result in assay [1] and in assay [6] was “inactive” each time. The pA2 in assay [2] was 6.17; in assay [7], 7.56. Besides, the Selectivity came to 30 in [3] and 0.21 in assay [4]. In addition, the results for the Antagonist potency in [5] and in assay [8] were 0.4 and 0.08, respectively.

As for `CCn1ccnc1CC1COc2ccccc2O1` (centres undefined) [IMILOXAN], the Agonist potency entry in [1] and in assay [6] was “inactive” each time. For the same compound, the pA2 in assay [9] is reported as 4.85; in [7], 6.98. In addition, the Selectivity in [3] is 135; in assay [10], 0.53. The results for the Antagonist potency in assay [5] and in assay [8] were 0.036 and 0.02, respectively.

For the compound `Cc1ccc2c(c1)OC(C1=NCCN1)CO2` (centres undefined), the Selectivity in [3] came to 17; in assay [4], 0.14. Further, the Agonist potency result in assay [6] was “inactive”. For the same compound, the pA2 is on record as 7.1 in assay [7] and 5.87 in assay [13]. The Antagonist potency in assay [8] was 0.08; in [12], 0.8. In assay [11], the Agonist potency was 0.004.
